The source made the active and inactive calls. The rule behind the calls is not given here.
tested on: U-937; test: Inhibition of LPS/IFN-gamma-induced PGE2 production in PMA-treated human U937 cells at 25 uM after 17 to 20 hrs by enzyme immunoassay relative to control; type: functional; settings: not given
In short: (§1)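 Cells (5 × 10⁵/well) attached 24 h, then stimulated with recombinant IFN-γ 100 U/mL and LPS 2 µg/mL with or without compound (DMSO vehicle, 0.1% final), 17–20 h at 37 °C, 5% CO₂. U937 were first differentiated with 200 nM PMA for 24 h, then serum-free overnight. Supernatant PGE₂ quantified against standard curves; dose-response 0.78–50 µM, means ± SD of three samples.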

**Q.** For COc1cc(/C=C2\CCC/C(=C\c3ccc(C)cc3)C2=O)ccc1O, which inhibition at 25 µM is on record?
**A.** Its inhibition at 25 µM is 85%.

**Q.** Which inhibition at 25 µM does the source give for CCN(CC)c1ccc(/C=C2\CCC/C(=C\c3ccc(O)c(OC)c3)C2=O)cc1 here?
**A.** The inhibition at 25 µM was 85%.

**Q.** For COc1cccc(/C=C2\CCC/C(=C\c3ccc(-c4ccc(F)cc4)cc3)C2=O)c1OC, which inhibition at 25 µM is on record?
**A.** Its inhibition at 25 µM is 68%.

**Q.** Which inhibition at 25 µM does the source give for COc1cccc(/C=C2\CCC/C(=C\c3ccc(C)cc3)C2=O)c1OC here?
**A.** The inhibition at 25 µM was 83%.

**Q.** With Cc1ccc(/C=C2\CCC/C(=C\c3ccc(Cl)c(Cl)c3)C2=O)cc1 as the compound, how does the inhibition at 25 µM read?
**A.** Its inhibition at 25 µM is 68%.

**Q.** With COc1cccc(/C=C2\CCC/C(=C\c3ccc(Cl)c(Cl)c3)C2=O)c1OC as the compound, how does the inhibition at 25 µM read?
**A.** Its inhibition at 25 µM is 58%.

**Q.** Which inhibition at 25 µM does the source give for O=C1/C(=C/c2ccc(Br)cc2)CCC/C1=C\c1ccc(-c2ccc(F)cc2)cc1 here?
**A.** Its inhibition at 25 µM is 66%.

tested on: not listed separately; test: Cytotoxicity against mouse RAW264.7 cells assessed as cell viability at 25 uM by MTT assay relative to control; type: cell-based; settings: read-out: Activity
In short: (§2)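 After 17–20 h stimulation with 100 U/mL IFN-γ plus 2 µg/mL LPS (±compound, DMSO final 0.1%) at 37 °C, 5% CO₂, supernatant removed; MTT (5 mg/mL stock, 20 µL) added, 4 h at 37 °C; formazan dissolved in DMSO, absorbance at 570 nm. U937 were PMA-differentiated (200 nM, 24 h), then serum-free overnight; RAW264.7 grown in DMEM/10% FBS.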

**Q.** With COc1cc(/C=C2\CCC/C(=C\c3ccc(C)cc3)C2=O)ccc1O as the compound, how does the viability at 25 µM read?
**A.** Its viability at 25 µM is under 50%.

**Q.** Which viability at 25 µM does the source give for CCN(CC)c1ccc(/C=C2\CCC/C(=C\c3ccc(O)c(OC)c3)C2=O)cc1 here?
**A.** The viability at 25 µM was under 50%.

**Q.** For COc1cccc(/C=C2\CCC/C(=C\c3ccc(-c4ccc(F)cc4)cc3)C2=O)c1OC, which viability at 25 µM is on record?
**A.** The viability at 25 µM was 90%.

**Q.** Which viability at 25 µM does the source give for COc1cccc(/C=C2\CCC/C(=C\c3ccc(C)cc3)C2=O)c1OC here?
**A.** Its viability at 25 µM is 100%.

**Q.** For Cc1ccc(/C=C2\CCC/C(=C\c3ccc(Cl)c(Cl)c3)C2=O)cc1, which viability at 25 µM is on record?
**A.** Its viability at 25 µM is 95%.

**Q.** With COc1cccc(/C=C2\CCC/C(=C\c3ccc(Cl)c(Cl)c3)C2=O)c1OC as the compound, how does the viability at 25 µM read?
**A.** The viability at 25 µM was 77%.

**Q.** For O=C1/C(=C/c2ccc(Br)cc2)CCC/C1=C\c1ccc(-c2ccc(F)cc2)cc1, which viability at 25 µM is on record?
**A.** Its viability at 25 µM is 92%.

tested on: not listed separately; test: Cytotoxicity against PMA-treated human U937 cells assessed as cell viability at 25 uM by MTT assay relative to control; type: cell-based, U-937; settings: read-out: Activity; in short: as §2

**Q.** For COc1cc(/C=C2\CCC/C(=C\c3ccc(C)cc3)C2=O)ccc1O, which viability at 25 µM is on record?
**A.** The viability at 25 µM was 100%.

**Q.** With CCN(CC)c1ccc(/C=C2\CCC/C(=C\c3ccc(O)c(OC)c3)C2=O)cc1 as the compound, how does the viability at 25 µM read?
**A.** The viability at 25 µM was 100%.

**Q.** With COc1cccc(/C=C2\CCC/C(=C\c3ccc(-c4ccc(F)cc4)cc3)C2=O)c1OC as the compound, how does the viability at 25 µM read?
**A.** Its viability at 25 µM is 98%.

**Q.** With COc1cccc(/C=C2\CCC/C(=C\c3ccc(C)cc3)C2=O)c1OC as the compound, how does the viability at 25 µM read?
**A.** Its viability at 25 µM is 100%.

**Q.** Which viability at 25 µM does the source give for Cc1ccc(/C=C2\CCC/C(=C\c3ccc(Cl)c(Cl)c3)C2=O)cc1 here?
**A.** The viability at 25 µM was 100%.

**Q.** Which viability at 25 µM does the source give for COc1cccc(/C=C2\CCC/C(=C\c3ccc(Cl)c(Cl)c3)C2=O)c1OC here?
**A.** Its viability at 25 µM is 100%.

**Q.** With O=C1/C(=C/c2ccc(Br)cc2)CCC/C1=C\c1ccc(-c2ccc(F)cc2)cc1 as the compound, how does the viability at 25 µM read?
**A.** The viability at 25 µM was 98%.

tested on: RAW264.7; test: Inhibition of LPS/IFN-gamma-induced PGE2 production in mouse RAW264.7 cells after 17 to 20 hrs by enzyme immunoassay; type: functional, cell-based; settings: not given; in short: as §1

**Q.** With COc1cccc(/C=C2\CCC/C(=C\c3ccc(C)cc3)C2=O)c1OC as the compound, how does the IC50 read?
**A.** The IC50 was 12 µM.

**Q.** Which IC50 does the source give for CS(=O)(=O)Nc1ccc([N+](=O)[O-])cc1Oc1ccccc1 [NIMESULIDE] here?
**A.** The IC50 was under 0.078 µM.

tested on: U-937; test: Inhibition of LPS/IFN-gamma-induced PGE2 production in PMA-treated human U937 cells after 17 to 20 hrs by enzyme immunoassay; type: functional, cell-based; settings: not given; in short: as §1

**Q.** Which IC50 does the source give for COc1cccc(/C=C2\CCC/C(=C\c3ccc(C)cc3)C2=O)c1OC here?
**A.** Its IC50 is 3.44 µM.

**Q.** And the inhibition?
**A.** Its inhibition is “Dose-dependent effect”.

**Q.** Which IC50 does the source give for CS(=O)(=O)Nc1ccc([N+](=O)[O-])cc1Oc1ccccc1 [NIMESULIDE] here?
**A.** The IC50 was under 0.078 µM.

tested on: RAW264.7; test: Inhibition of LPS/IFN-gamma-induced PGE2 production in mouse RAW264.7 cells at 5 uM after 17 to 20 hrs by enzyme immunoassay relative to control; settings: RAW264.7, read-out: INH

**Q.** For CS(=O)(=O)Nc1ccc([N+](=O)[O-])cc1Oc1ccccc1 [NIMESULIDE], which inhibition at 5 µM is on record?
**A.** The inhibition at 5 µM was 66%.

tested on: U-937; test: Inhibition of LPS/IFN-gamma-induced PGE2 production in PMA-treated human U937 cells at 5 uM after 17 to 20 hrs by enzyme immunoassay relative to control; settings: U-937, read-out: INH

**Q.** Which inhibition at 5 µM does the source give for CS(=O)(=O)Nc1ccc([N+](=O)[O-])cc1Oc1ccccc1 [NIMESULIDE] here?
**A.** The inhibition at 5 µM was 89%.

tested on: not listed separately; test: Cytotoxicity against mouse RAW264.7 cells assessed as cell viability at 5 uM by MTT assay relative to control; settings: not given

**Q.** Which viability at 5 µM does the source give for CS(=O)(=O)Nc1ccc([N+](=O)[O-])cc1Oc1ccccc1 [NIMESULIDE] here?
**A.** Its viability at 5 µM is 100%.

tested on: not listed separately; test: Cytotoxicity against PMA-treated human U937 cells assessed as cell viability at 5 uM by MTT assay relative to control; settings: not given

**Q.** With CS(=O)(=O)Nc1ccc([N+](=O)[O-])cc1Oc1ccccc1 [NIMESULIDE] as the compound, how does the viability at 5 µM read?
**A.** The viability at 5 µM was 100%.

tested on: RAW264.7; test: Inhibition of LPS/IFN-gamma-induced nitric oxide production in mouse RAW264.7 cells at 25 uM relative to control; type: functional; settings: not given

**Q.** With COC(=O)[C@@H](N)CCCNC(=N)N[N+](=O)[O-] [L-NAME] as the compound, how does the inhibition at 25 µM read?
**A.** Its inhibition at 25 µM is 53%.

**Q.** With COc1cc(/C=C2\CCC/C(=C\c3ccc(C)cc3)C2=O)ccc1O as the compound, how does the inhibition at 25 µM read?
**A.** The inhibition at 25 µM was 100%.

**Q.** With CCN(CC)c1ccc(/C=C2\CCC/C(=C\c3ccc(O)c(OC)c3)C2=O)cc1 as the compound, how does the inhibition at 25 µM read?
**A.** The inhibition at 25 µM was 100%.

**Q.** For COc1cccc(/C=C2\CCC/C(=C\c3ccc(-c4ccc(F)cc4)cc3)C2=O)c1OC, which inhibition is on record?
**A.** The inhibition was “inactive”.

**Q.** Which inhibition at 25 µM does the source give for COc1cccc(/C=C2\CCC/C(=C\c3ccc(C)cc3)C2=O)c1OC here?
**A.** Its inhibition at 25 µM is 95%.

**Q.** With Cc1ccc(/C=C2\CCC/C(=C\c3ccc(Cl)c(Cl)c3)C2=O)cc1 as the compound, how does the inhibition at 25 µM read?
**A.** The inhibition at 25 µM was 71%.

**Q.** For COc1cccc(/C=C2\CCC/C(=C\c3ccc(Cl)c(Cl)c3)C2=O)c1OC, which inhibition at 25 µM is on record?
**A.** The inhibition at 25 µM was 90%.

**Q.** Which inhibition does the source give for O=C1/C(=C/c2ccc(Br)cc2)CCC/C1=C\c1ccc(-c2ccc(F)cc2)cc1 here?
**A.** The inhibition was “inactive”.

biological target: T1, Prostaglandin G/H synthase 1 (Ovis aries) (UniProt P05979); test: Inhibition of ovine COX1 at 25 uM by ELISA relative to control; settings: not given
T1 sequence (whole entry): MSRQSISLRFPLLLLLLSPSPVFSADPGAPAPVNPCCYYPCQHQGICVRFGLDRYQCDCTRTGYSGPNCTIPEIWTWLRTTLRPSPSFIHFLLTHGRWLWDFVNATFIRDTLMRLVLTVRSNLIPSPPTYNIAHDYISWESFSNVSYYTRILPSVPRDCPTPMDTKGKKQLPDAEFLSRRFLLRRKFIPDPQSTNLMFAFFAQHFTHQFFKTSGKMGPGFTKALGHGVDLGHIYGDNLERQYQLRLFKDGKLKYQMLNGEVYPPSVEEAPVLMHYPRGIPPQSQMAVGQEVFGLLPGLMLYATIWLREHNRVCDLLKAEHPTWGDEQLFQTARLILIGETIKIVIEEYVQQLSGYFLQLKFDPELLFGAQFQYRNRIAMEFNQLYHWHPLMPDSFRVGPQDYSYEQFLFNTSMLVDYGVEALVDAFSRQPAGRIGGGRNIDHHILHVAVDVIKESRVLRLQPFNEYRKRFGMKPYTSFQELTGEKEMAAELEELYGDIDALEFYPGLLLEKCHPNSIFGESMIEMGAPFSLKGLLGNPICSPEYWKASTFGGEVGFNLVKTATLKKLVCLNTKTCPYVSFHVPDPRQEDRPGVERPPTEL
In short: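 COX-1 (ovine) inhibition measured with a commercial ovine/human COX inhibitor screening ELISA kit per manufacturer's protocol; prostaglandin concentrations read on a microplate reader and calculated from standard curves.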

**Q.** With COc1cccc(/C=C2\CCC/C(=C\c3ccc(C)cc3)C2=O)c1OC as the compound, how does the inhibition read?
**A.** The inhibition was “inactive”.

tested on: RAW264.7; test: Inhibition of LPS/IFN-gamma-induced PGE2 production in mouse RAW264.7 cells at 25 uM after 17 to 20 hrs by enzyme immunoassay relative to control; type: functional; settings: not given; in short: as §1

**Q.** For COc1cc(/C=C2\CCC/C(=C\c3ccc(C)cc3)C2=O)ccc1O, which inhibition at 25 µM is on record?
**A.** Its inhibition at 25 µM is 95%.

**Q.** With CCN(CC)c1ccc(/C=C2\CCC/C(=C\c3ccc(O)c(OC)c3)C2=O)cc1 as the compound, how does the inhibition at 25 µM read?
**A.** The inhibition at 25 µM was 95%.

**Q.** With COc1cccc(/C=C2\CCC/C(=C\c3ccc(-c4ccc(F)cc4)cc3)C2=O)c1OC as the compound, how does the inhibition at 25 µM read?
**A.** Its inhibition at 25 µM is 51%.

**Q.** For COc1cccc(/C=C2\CCC/C(=C\c3ccc(C)cc3)C2=O)c1OC, which inhibition at 25 µM is on record?
**A.** Its inhibition at 25 µM is 83%.

**Q.** For Cc1ccc(/C=C2\CCC/C(=C\c3ccc(Cl)c(Cl)c3)C2=O)cc1, which inhibition at 25 µM is on record?
**A.** Its inhibition at 25 µM is 64%.

**Q.** Which inhibition at 25 µM does the source give for COc1cccc(/C=C2\CCC/C(=C\c3ccc(Cl)c(Cl)c3)C2=O)c1OC here?
**A.** The inhibition at 25 µM was 73%.

**Q.** For O=C1/C(=C/c2ccc(Br)cc2)CCC/C1=C\c1ccc(-c2ccc(F)cc2)cc1, which inhibition at 25 µM is on record?
**A.** Its inhibition at 25 µM is 53%.
